Test results as given in article PMC3621463 (Nature Communications, 2012).

Experiments:
p53 = p53 protein level, immunoblot; assay type: cell-based; conditions: U2OS cells, PIMT siRNA/shRNA or ectopic PIMT expression
p53 ubiquitination = assay: p53 ubiquitination; assay type: cell-based; conditions: U2OS or H1299 cells, MG132 40 μM
p53-HDM2 interaction = assay: p53-HDM2 co-immunoprecipitation; assay type: cell-based; conditions: U2OS cells (PIMT siRNA) or H1299 cells (HA-p53, Flag-PIMT)
Summary of the method: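 Supernatants were incubated overnight at 4 °C with FLAG-, HA- or p53-antibody agarose and washed twice. Eluates were boiled 5 min, run on 4–12% Bis–Tris gels and immunoblotted with HRP-conjugated primary antibodies using chemiluminescence.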

[1] = tested on: p21 or Bax promoter luciferase; assay: Luciferase assay, p53-dependent transcription; assay type: cell-based; conditions: H1299 cells, p21-luc or Bax-luc; n=4
U2OS cells = assay: Flow cytometry, early apoptosis, adriamycin; assay type: cell-based; conditions: adriamycin 1 μg ml−1, one day; control cells (control siRNA); n=4
Summary of the method: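 U2OS cells were transfected with PIMT or control siRNA. After 2 days they were treated with adriamycin, and apoptotic cells were scored by flow cytometry one day later. At least 10,000 cells were analysed per treatment. Significance was tested by Student's t-test.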

PIMT = assay: In vitro methylation assay with recombinant GST-PIMT; assay type: biochemical; conditions: GST-p53 1–82 methylated by GST-PIMT or His-PIMT, followed by NaOH; fluorography

**Q.** Which results are given for “protein L-isoaspartyl methyltransferase [PIMT]”?
**A.** p53 protein level (p53): decreased the p53 protein levels in a dose-dependent manner; ubiquitination of p53 (p53 ubiquitination): increased p53 ubiquitination; p53-HDM2 interaction (p53-HDM2 interaction): enhanced; p53-dependent transcription [1]: inhibited the p53-dependent transcription of both reporter genes

**Q.** With `COc1cccc2c1C(=O)c1c(O)c3c(c(O)c1C2=O)C[C@@](O)(C(=O)CO)C[C@@H]3O[C@H]1C[C@H](N)[C@H](O)[C@H](C)O1` [adriamycin] as the compound, how does the early apoptosis (U2OS cells) read?
**A.** Its early apoptosis is 19.5%.

**Q.** “p53 (amino acids 1–82): N terminus of p53 (amino acids 1–82)” was tested. Which “methylation after alkaline treatment” value (PIMT) did it give?
**A.** Its value is “removed upon alkaline treatment”.
